Measured values from ChEMBL document CHEMBL5113456, “2-Aminopyridines with a shortened amino sidechain as potent, selective, and highly permeable human neuronal nitric oxide synthase inhibitors” (Bioorg Med Chem, 2022).

What was measured:
Nitric oxide synthase 3 = target: T1, Nitric oxide synthase 3 (Homo sapiens, UniProt P29474); test: Inhibition of human eNOS using L-arginine as substrate assessed as reduction in NO production in the presence of NADPH by NO-hemoglobin capture assay
T1 sequence (P29474 whole entry): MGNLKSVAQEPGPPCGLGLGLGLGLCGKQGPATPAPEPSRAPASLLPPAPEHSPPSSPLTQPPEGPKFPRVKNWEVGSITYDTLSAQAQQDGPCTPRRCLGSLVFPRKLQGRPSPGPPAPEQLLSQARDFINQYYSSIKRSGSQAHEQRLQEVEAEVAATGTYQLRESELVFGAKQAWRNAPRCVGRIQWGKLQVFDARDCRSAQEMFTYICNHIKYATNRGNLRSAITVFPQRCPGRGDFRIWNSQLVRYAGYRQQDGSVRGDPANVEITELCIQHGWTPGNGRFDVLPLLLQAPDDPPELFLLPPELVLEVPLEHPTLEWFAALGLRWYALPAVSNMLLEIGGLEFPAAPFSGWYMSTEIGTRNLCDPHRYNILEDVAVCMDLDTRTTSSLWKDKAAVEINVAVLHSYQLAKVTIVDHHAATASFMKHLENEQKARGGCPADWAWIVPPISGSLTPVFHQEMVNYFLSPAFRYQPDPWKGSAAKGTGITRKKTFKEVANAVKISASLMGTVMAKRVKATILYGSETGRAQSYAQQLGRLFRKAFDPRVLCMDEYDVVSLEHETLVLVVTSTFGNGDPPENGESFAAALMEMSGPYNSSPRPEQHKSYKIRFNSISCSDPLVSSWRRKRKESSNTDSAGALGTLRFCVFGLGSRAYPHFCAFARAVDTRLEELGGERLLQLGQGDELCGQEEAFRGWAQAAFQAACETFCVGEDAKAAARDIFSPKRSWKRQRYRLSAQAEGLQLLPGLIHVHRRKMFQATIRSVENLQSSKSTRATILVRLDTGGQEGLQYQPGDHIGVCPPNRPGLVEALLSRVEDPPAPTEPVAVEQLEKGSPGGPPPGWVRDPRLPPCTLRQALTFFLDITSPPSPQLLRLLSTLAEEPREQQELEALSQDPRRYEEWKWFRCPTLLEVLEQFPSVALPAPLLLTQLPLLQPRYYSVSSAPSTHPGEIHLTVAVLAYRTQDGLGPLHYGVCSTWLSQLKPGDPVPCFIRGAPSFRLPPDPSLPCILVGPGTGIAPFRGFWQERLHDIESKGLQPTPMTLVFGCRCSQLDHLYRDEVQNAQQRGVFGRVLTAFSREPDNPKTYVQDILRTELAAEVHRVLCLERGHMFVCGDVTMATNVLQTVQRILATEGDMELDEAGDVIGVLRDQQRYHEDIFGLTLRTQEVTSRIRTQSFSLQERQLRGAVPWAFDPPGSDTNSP
Outline: (§1)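 Ki was obtained from IC50 by the Cheng–Prusoff equation. […] Enzyme was purified human NOS isoform. Assay buffer was 100 mM HEPES, 10% glycerol, pH 7.4–7.5, and stock buffer was 100 mM HEPES, pH 7.4–7.5. Plate reader syringe lines were equilibrated with assay buffer before the run.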

[1] = Effective permeability of compound in PBS buffer at pH 7.4 at 200 uM incubated for 17 hrs by PAMPA-BBB assay; assay type: ADME; details: read-out: Peff
[2] = target: Nitric oxide synthase, inducible (Homo sapiens, UniProt P35228); test: Inhibition of human iNOS using L-arginine as substrate assessed as reduction in NO production in the presence of NADPH by NO-hemoglobin capture assay; outline: as §1
Nitric oxide synthase 1 [3] = target: Nitric oxide synthase 1 (Homo sapiens, UniProt P29475)
Nitric oxide synthase 1 [4] = target: Nitric oxide synthase 1 (Rattus norvegicus, UniProt P29476)
Sequence of Nitric oxide synthase 1 (Rattus norvegicus, UniProt P29476) (P29476 whole entry): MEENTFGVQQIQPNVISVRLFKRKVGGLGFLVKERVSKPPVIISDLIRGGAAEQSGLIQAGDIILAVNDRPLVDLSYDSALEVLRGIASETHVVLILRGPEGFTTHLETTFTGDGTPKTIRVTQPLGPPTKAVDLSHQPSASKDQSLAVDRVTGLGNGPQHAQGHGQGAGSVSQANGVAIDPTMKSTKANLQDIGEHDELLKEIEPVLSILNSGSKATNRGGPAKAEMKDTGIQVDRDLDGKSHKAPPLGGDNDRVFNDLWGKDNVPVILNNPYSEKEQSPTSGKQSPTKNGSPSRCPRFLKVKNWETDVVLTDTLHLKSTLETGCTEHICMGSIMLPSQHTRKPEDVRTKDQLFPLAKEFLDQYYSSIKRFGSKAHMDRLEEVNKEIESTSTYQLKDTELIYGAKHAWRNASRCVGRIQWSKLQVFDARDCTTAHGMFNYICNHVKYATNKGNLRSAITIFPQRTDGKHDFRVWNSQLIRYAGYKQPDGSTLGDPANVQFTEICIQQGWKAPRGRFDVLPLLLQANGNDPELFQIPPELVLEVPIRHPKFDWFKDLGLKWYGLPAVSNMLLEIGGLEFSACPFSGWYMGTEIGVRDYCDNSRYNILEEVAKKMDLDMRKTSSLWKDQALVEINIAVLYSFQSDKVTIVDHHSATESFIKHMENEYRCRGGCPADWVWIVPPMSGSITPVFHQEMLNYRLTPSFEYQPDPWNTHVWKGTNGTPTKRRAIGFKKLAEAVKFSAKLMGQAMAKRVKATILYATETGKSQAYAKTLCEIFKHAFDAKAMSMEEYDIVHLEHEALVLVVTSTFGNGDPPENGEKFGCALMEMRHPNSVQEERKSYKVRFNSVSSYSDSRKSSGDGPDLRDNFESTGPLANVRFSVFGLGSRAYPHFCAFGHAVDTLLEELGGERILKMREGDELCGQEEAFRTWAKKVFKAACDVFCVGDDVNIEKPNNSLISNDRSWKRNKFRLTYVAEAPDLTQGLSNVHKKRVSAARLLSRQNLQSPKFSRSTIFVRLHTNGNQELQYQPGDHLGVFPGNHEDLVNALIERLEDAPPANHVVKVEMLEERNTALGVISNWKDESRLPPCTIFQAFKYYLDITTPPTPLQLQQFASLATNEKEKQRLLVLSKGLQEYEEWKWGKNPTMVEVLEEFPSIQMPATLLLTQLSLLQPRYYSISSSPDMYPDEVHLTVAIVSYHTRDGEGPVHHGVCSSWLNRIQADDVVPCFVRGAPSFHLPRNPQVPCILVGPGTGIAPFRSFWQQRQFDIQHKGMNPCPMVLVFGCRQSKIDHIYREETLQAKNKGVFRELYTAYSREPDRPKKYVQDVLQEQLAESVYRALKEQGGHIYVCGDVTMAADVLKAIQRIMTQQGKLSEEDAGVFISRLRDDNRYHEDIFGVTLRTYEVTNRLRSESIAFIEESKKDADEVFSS

Sequence of Nitric oxide synthase, inducible (P35228 whole entry): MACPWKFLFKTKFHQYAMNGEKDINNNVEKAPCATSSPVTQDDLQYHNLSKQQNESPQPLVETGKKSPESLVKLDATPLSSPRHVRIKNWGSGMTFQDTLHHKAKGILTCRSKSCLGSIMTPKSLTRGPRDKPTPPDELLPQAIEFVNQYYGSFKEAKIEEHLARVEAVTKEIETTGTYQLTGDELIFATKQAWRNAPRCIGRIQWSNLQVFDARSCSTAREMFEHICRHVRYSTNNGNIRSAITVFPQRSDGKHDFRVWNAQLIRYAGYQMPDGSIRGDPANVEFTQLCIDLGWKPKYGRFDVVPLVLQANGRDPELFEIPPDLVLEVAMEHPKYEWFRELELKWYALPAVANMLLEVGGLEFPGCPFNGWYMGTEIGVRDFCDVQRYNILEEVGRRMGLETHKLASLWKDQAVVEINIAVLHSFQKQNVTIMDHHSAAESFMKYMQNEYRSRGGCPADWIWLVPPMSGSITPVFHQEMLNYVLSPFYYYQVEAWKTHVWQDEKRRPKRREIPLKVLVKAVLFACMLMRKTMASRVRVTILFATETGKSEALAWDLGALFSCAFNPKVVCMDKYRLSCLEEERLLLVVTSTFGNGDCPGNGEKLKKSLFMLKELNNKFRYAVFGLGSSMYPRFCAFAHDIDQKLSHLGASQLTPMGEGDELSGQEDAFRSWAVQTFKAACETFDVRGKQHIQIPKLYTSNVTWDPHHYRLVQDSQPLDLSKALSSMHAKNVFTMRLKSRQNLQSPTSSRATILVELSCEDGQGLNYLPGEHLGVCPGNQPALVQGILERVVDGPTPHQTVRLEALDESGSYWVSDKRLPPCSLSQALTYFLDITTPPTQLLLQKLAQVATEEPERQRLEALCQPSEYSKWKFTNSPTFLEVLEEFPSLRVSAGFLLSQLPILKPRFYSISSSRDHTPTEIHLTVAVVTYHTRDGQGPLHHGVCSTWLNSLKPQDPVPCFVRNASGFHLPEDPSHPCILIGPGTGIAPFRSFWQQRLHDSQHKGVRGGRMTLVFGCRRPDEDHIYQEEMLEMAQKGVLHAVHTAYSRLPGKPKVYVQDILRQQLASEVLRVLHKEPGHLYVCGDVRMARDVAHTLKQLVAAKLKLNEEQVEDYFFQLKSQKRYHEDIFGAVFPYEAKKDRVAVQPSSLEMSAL
Sequence of Nitric oxide synthase 1 (Homo sapiens, UniProt P29475) (P29475 whole entry): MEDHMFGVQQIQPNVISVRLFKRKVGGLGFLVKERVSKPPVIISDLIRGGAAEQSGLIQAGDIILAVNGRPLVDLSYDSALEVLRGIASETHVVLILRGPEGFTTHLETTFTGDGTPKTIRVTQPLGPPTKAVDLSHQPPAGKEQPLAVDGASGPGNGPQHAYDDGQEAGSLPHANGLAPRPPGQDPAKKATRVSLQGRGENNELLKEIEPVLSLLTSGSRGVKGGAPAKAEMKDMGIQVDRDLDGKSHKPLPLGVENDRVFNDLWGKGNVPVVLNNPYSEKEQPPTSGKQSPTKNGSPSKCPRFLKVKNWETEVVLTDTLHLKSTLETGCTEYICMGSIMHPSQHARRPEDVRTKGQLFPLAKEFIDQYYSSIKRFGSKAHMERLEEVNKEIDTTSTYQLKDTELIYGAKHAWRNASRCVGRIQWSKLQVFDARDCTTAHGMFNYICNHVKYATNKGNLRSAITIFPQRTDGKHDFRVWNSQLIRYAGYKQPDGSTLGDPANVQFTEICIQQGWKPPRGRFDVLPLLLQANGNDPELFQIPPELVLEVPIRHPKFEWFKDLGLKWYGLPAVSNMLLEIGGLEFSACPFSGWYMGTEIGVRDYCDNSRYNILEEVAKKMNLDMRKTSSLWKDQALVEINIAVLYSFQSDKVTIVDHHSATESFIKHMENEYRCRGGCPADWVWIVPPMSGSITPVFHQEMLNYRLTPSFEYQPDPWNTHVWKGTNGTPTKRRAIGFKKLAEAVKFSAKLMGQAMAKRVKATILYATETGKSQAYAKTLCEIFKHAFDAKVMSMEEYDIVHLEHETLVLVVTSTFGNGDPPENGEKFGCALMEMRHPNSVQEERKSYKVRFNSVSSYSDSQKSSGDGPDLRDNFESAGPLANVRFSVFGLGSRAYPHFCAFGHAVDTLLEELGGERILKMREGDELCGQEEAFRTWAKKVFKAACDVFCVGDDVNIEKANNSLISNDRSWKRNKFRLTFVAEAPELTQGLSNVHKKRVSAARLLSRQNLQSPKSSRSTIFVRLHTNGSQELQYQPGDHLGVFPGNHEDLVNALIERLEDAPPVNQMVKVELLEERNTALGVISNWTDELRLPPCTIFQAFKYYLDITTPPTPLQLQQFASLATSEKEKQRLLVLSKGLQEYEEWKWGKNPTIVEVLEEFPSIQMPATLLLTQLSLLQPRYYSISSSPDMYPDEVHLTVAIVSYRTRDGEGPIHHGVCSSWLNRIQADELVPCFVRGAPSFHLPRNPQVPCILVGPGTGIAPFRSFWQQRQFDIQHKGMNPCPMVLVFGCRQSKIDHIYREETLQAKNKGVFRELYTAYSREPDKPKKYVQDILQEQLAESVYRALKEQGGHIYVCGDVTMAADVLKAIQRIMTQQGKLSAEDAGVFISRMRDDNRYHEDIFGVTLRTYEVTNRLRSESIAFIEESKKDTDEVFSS

Row | Compound | Ki (Nitric oxide synthase 3) [µM] | Papp at 17 h, 200 µM [1] [×10⁻⁶ cm/s] | Ki [2] [µM] | Ki (Nitric oxide synthase 1 [3]) [µM] | Ki (Nitric oxide synthase 1 [4]) [µM]
1 | Cc1cc(N)nc(C#CCN2CCN(C)CC2)c1 | 43.8 | 3.2 | – | – | –
2 | Cc1cc(N)nc(C#CCCN(C)C)c1 | 70.5 | 4.7 | 29.8 | 0.327 | 0.242
3 | Cc1cc(N)nc(CCCN2CCC(F)(F)CC2)c1 | 18.6 | 17.3 | 6.48 | 0.048 | 0.046
4 | Cc1cc(N)nc(C#CCN2CCC(F)(F)CC2)c1 | 18.9 | 21.1 | 27.4 | 1.43 | 1.59

The next molecules have a lower Ki (Nitric oxide synthase 3) than those just listed; values first:

Row | Ki (Nitric oxide synthase 3) [µM] | Papp at 17 h, 200 µM [1] [×10⁻⁶ cm/s] | Ki [2] [µM] | Ki (Nitric oxide synthase 1 [3]) [µM] | Ki (Nitric oxide synthase 1 [4]) [µM] | Compound
5 | 1.92 | 4.7 | – | – | – | CNCC#Cc1cc(C)cc(N)n1
6 | 7.35 | 2.3 | 7.67 | – | – | Cc1cc(N)nc(CCCCN(C)C)c1
7 | 3.66 | 2 | – | – | – | Cc1cc(N)nc(CCCN(C)C)c1
8 | 1.47 | 0.96 | – | – | – | CNCCCc1cc(C)cc(N)n1
9 | 5.13 | 19.6 | 11.1 | 0.488 | 0.465 | Cc1cc(N)nc(C#CCN2CC(F)(F)C2)c1
10 | 12.5 | 2.2 | – | – | 0.056 | Cc1cc(N)nc(CCCN2CCN(C)CC2)c1
11 | 6.27 | 17.5 | 4.36 | 0.149 | 0.095 | Cc1cc(N)nc(CCCN2CC(F)(F)C2)c1
